From ChEMBL document CHEMBL1157313, “Metabolites from the marine-derived fungus Chromocleista sp. isolated from a deep-water sediment sample collected in the Gulf of Mexico” (2006)
Values after ≈ are worked out from the molar mass of the structure shown. Active and inactive are the calls of the source. The rule behind the calls is not given here.

Assays:
Candida albicans [1] = assay: Antifungal activity against Candida albicans ATCC 44506 up to 50 ug/mL after 18 hrs by broth microdilution method; assay type: functional, organism-based
Procedure, shortened: (§1)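 MIC by standard broth microdilution with Sabouraud dextrose broth as growth medium; plates incubated 18 h at 37 °C.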

Staphylococcus aureus = assay: Antibacterial activity against Staphylococcus aureus ATCC 29213 at 50 ug/mL after 18 hrs by broth microdilution technique; assay type: functional, organism-based
Procedure, shortened: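 MIC by standard broth microdilution in cation-supplemented Mueller-Hinton broth; plates incubated 18 h at 37 °C; tested at 50 µg/mL.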

P388 = assay: Cytotoxicity against mouse P388 cells at 5 ug/mL after 45 hrs by MTT assay; assay type: functional, cell-based
Procedure, shortened: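 Murine leukemia cells incubated 45 h with compound at 5 µg/mL in 96-well plates; cytotoxicity read spectrophotometrically using MTT.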

A549 = assay: Cytotoxicity against human A549 cells at 5 ug/mL after 72 hrs by MTT assay; assay type: functional, cell-based
Procedure, shortened: (§2)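 Cells exposed to compound at 5 µg/mL for 72 h in 96-well format; viability read spectrophotometrically with MTT.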

PANC-1 = assay: Cytotoxicity against human PANC1 cells at 5 ug/mL after 72 hrs by MTT assay; assay type: functional, cell-based; procedure, shortened: as §2
NCI/ADR-RES = assay: Cytotoxicity against human NCI-ADR-RES cells at 5 ug/mL after 72 hrs by MTT assay; assay type: functional, cell-based; procedure, shortened: as §2
Candida albicans [2] = assay: Antifungal activity against Candida albicans ATCC 44506 after 18 hrs by broth microdilution method; assay type: functional; conditions: ATCC 44506, 18 h; procedure, shortened: as §1

Row | Compound | Activity (Candida albicans [1]) | Activity (Staphylococcus aureus) | Activity (P388) | Activity (A549) | Activity (PANC-1) | Activity (NCI/ADR-RES) | MIC (Candida albicans [2])
1 | O=C1[C@H](Cc2ccccc2)NC(=O)[C@]2(O)CCCN12 | inactive | inactive | inactive | inactive | inactive | inactive | –
2 | O=C1C(O)=C(c2ccc(O)cc2)[C@@H]2CCCN12 | – | inactive | inactive | inactive | inactive | inactive | 25 µg/mL (≈ 108 µM)
3 | O=C1[C@H](Cc2ccccc2)NC(=O)[C@@]2(O)CCCN12 | inactive | inactive | inactive | inactive | inactive | inactive | –
4 | O=C1N[C@@H](Cc2ccccc2)C(=O)N2CCC=C12 | inactive | inactive | inactive | inactive | inactive | inactive | –
